# Active and inactive are the calls of the source. No cut-off for these calls is given here.
# Columns and labels:
# THP-1 [1] = experiment: Cytotoxicity against human THP1 cells assessed as cell viability at 12.5 ug/ml incubated for 24 hrs by MTS assay; type: functional; settings: THP-1, 24 h, read-out: Activity
# Outline: (§1)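 Cells were held at 37 °C, 5% CO2 in humid air. HEp-2 (5 x 10³/well) and HCT-8 (7 x 10³/well) grew in DMEM + 10% heat-inactivated FBS and got compound (binary dilutions) 24 h after seeding. THP-1 (5 x 10³ cells, RPMI-1640 + 10% FBS) were added directly to the dilutions. Exposure lasted 24 h. MTS (CellTiter 96 AQueous One) read-out was absorbance at 490 nm.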
# THP-1 [2] = experiment: Cytotoxicity against human THP1 cells assessed as cell viability at 25 ug/ml incubated for 24 hrs by MTS assay; type: functional; settings: THP-1, 24 h, read-out: Activity; outline: as §1
# THP-1 [3] = experiment: Cytotoxicity against human THP1 cells assessed as cell viability at 50 ug/ml incubated for 24 hrs by MTS assay; type: functional; settings: THP-1, 24 h, read-out: Activity; outline: as §1
# [4] = Cytotoxicity against human HCT8 cells assessed as cell viability at 12.5 ug/ml incubated for 24 hrs by MTS assay; type: functional; settings: HCT-8, 24 h, read-out: Activity; outline: as §1
# [5] = Cytotoxicity against human HCT8 cells assessed as cell viability at 25 ug/ml incubated for 24 hrs by MTS assay; type: functional; settings: HCT-8, 24 h, read-out: Activity; outline: as §1
# [6] = Cytotoxicity against human HCT8 cells assessed as cell viability at 50 ug/ml incubated for 24 hrs by MTS assay; type: functional; settings: HCT-8, 24 h, read-out: Activity; outline: as §1
# [7] = Cytotoxicity against human Hep2 cells assessed as cell viability at 12.5 ug/ml incubated for 24 hrs by MTS assay; type: functional; settings: HEp-2, 24 h, read-out: Activity; outline: as §1
# [8] = Cytotoxicity against human Hep2 cells assessed as cell viability at 25 ug/ml incubated for 24 hrs by MTS assay; type: functional; settings: HEp-2, 24 h, read-out: Activity; outline: as §1
# [9] = Cytotoxicity against human Hep2 cells assessed as cell viability at 50 ug/ml incubated for 24 hrs by MTS assay; type: functional; settings: HEp-2, 24 h, read-out: Activity; outline: as §1
# HCT-8 [10] = experiment: Induction of apoptosis in human HCT8 cells assessed necrosis level at 50 ug/ml incubated for 24 hrs by annexin V-FITC and propidium iodide staining based flow cytometry (reference value: 1.12%); type: functional
# HCT-8 [11] = experiment: Induction of apoptosis in human HCT8 cells assessed early apoptosis level at 50 ug/ml incubated for 24 hrs by annexin V-FITC and propidium iodide staining based flow cytometry (reference value: 0.75%); type: functional
# HCT-8 [12] = experiment: Induction of apoptosis in human HCT8 cells assessed late apoptosis level at 50 ug/ml incubated for 24 hrs by annexin V-FITC and propidium iodide staining based flow cytometry (reference value: 4.8%); type: functional
# HCT-8 [13] = experiment: Induction of apoptosis in human HCT8 cells assessed viable cells level at 50 ug/ml incubated for 24 hrs by annexin V-FITC and propidium iodide staining based flow cytometry (reference value: 93.3%); type: functional
# HEp-2 [14] = experiment: Induction of cell cycle arrest in human Hep2 cells assessed accumulation at G2/M phase incubated for 24 hrs by propidium iodide staining based flow cytometry; type: functional
# HEp-2 [15] = experiment: Induction of cell cycle arrest in human Hep2 cells assessed accumulation at G0/G1 phase at 10 ug/ml incubated for 24 hrs by propidium iodide staining based flow cytometry (reference value: 74.51%); type: functional
# HEp-2 [16] = experiment: Induction of cell cycle arrest in human Hep2 cells assessed accumulation at G0/G1 phase at 50 ug/ml incubated for 24 hrs by propidium iodide staining based flow cytometry (reference value: 74.51%); type: functional
# HEp-2 [17] = experiment: Induction of cell cycle arrest in human Hep2 cells assessed accumulation at S phase at 10 ug/ml incubated for 24 hrs by propidium iodide staining based flow cytometry (reference value: 21.06%); type: functional
# HEp-2 [18] = experiment: Induction of cell cycle arrest in human Hep2 cells assessed accumulation at S phase at 50 ug/ml incubated for 24 hrs by propidium iodide staining based flow cytometry (reference value: 21.06%); type: functional
# HEp-2 [19] = experiment: Induction of cell cycle arrest in human Hep2 cells assessed accumulation at G2/M phase at 10 ug/ml incubated for 24 hrs by propidium iodide staining based flow cytometry (reference value: 7.82%); type: functional
# HEp-2 [20] = experiment: Induction of cell cycle arrest in human Hep2 cells assessed accumulation at G2/M phase at 50 ug/ml incubated for 24 hrs by propidium iodide staining based flow cytometry (reference value: 7.82%); type: functional
# [21] = Reduction in PRKAA1 gene expression in human Hep2 cells at 10 ug/ml incubated for 24 hrs by real-time PCR method; type: functional, cell-based; settings: HEp-2
# Outline: (§2)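 HEp-2 cells were treated 24 h at 10 or 50 µg/mL. Total RNA was extracted with Trizol, and 2 µg was reverse-transcribed. 50 ng cDNA went into TaqMan real-time PCR with beta-actin as endogenous control. Relative expression was calculated by the ∆∆CT method. Each experiment was run three times.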
# [22] = Reduction in PRKAA1 gene expression in human Hep2 cells at 50 ug/ml incubated for 24 hrs by real-time PCR method; type: functional, cell-based; settings: HEp-2; outline: as §2
# [23] = Reduction in PRKAA2 gene expression in human Hep2 cells at 10 ug/ml incubated for 24 hrs by real-time PCR method; type: functional, cell-based; settings: HEp-2; outline: as §2
# [24] = Reduction in PRKAA2 gene expression in human Hep2 cells at 50 ug/ml incubated for 24 hrs by real-time PCR method; type: functional, cell-based; settings: HEp-2; outline: as §2
# HEp-2 [25] = experiment: Increase in cyclin B gene expression in human Hep2 cells at 50 ug/ml incubated for 24 hrs by real-time PCR method; type: functional, cell-based; outline: as §2
# HEp-2 [26] = experiment: Increase in cyclin B gene expression in human Hep2 cells at 10 ug/ml incubated for 24 hrs by real-time PCR method; type: functional, cell-based; outline: as §2
# HEp-2 [27] = experiment: Increase in TRAIL-R2 protein expression in human Hep2 cells at 50 ug/ml incubated for 24 hrs by protein array method; type: functional, cell-based
# HEp-2 [28] = experiment: Increase in TRAIL-R1 protein expression in human Hep2 cells at 50 ug/ml incubated for 24 hrs by protein array method; type: functional, cell-based
# HEp-2 [29] = experiment: Increase in FADD protein expression in human Hep2 cells at 50 ug/ml incubated for 24 hrs by protein array method; type: functional, cell-based
# HEp-2 [30] = experiment: Increase in Fas/TNFRSF6 protein expression in human Hep2 cells at 50 ug/ml incubated for 24 hrs by protein array method; type: functional, cell-based
# HEp-2 [31] = experiment: Increase in caspase-8 levels in human Hep2 cells at 50 ug/ml incubated for 24 hrs by protein array method; type: functional, cell-based
# HEp-2 [32] = experiment: Reduction in pro-caspase-3 levels in human Hep2 cells at 50 ug/ml incubated for 24 hrs by protein array method; type: functional, cell-based
# HEp-2 [33] = experiment: Increase in cleaved-caspase-3 levels in human Hep2 cells at 50 ug/ml incubated for 24 hrs by protein array method; type: functional, cell-based
# HEp-2 [34] = experiment: Reduction in XIAP levels in human Hep2 cells at 50 ug/ml incubated for 24 hrs by protein array method; type: functional, cell-based
# HEp-2 [35] = experiment: Reduction in c-IAP1 levels in human Hep2 cells at 50 ug/ml incubated for 24 hrs by protein array method; type: functional, cell-based
# HEp-2 [36] = experiment: Reduction in c-IAP2 levels in human Hep2 cells at 50 ug/ml incubated for 24 hrs by protein array method; type: functional, cell-based
# HEp-2 [37] = experiment: Reduction in livin protein levels in human Hep2 cells at 50 ug/ml incubated for 24 hrs by protein array method; type: functional, cell-based
# HEp-2 [38] = experiment: Reduction in survivin protein levels in human Hep2 cells at 50 ug/ml incubated for 24 hrs by protein array method; type: functional, cell-based
# HEp-2 [39] = experiment: Reduction in HSP27 protein levels in human Hep2 cells at 50 ug/ml incubated for 24 hrs by protein array method; type: functional, cell-based
# HEp-2 [40] = experiment: Reduction in HSP70 protein levels in human Hep2 cells at 50 ug/ml incubated for 24 hrs by protein array method; type: functional, cell-based
# HEp-2 [41] = experiment: Induction of apoptosis in human Hep2 cells assessed as increase in p53 S15/S46/S392 phosphorylation level at 50 ug/ml incubated for 24 hrs by protein array method; type: functional, cell-based
# HEp-2 [42] = experiment: Increase in PRKAA1 gene expression in human Hep2 cells at 50 ug/ml incubated for 24 hrs by real-time PCR method; type: functional, cell-based; outline: as §2
# HEp-2 [43] = experiment: Increase in PRKAA2 gene expression in human Hep2 cells at 50 ug/ml incubated for 24 hrs by real-time PCR method; type: functional, cell-based; outline: as §2
smiles,measurement,setting,value
Cn1cc(C(=O)NC(=S)Nc2ccccc2Br)cn1,viability at 12.5 µg/mL,THP-1 [1],98%
same,viability at 25 µg/mL,THP-1 [2],59.4%
same,viability at 50 µg/mL,THP-1 [3],31.9%
same,viability at 12.5 µg/mL,[4],100%
same,viability at 25 µg/mL,[5],100%
same,viability at 50 µg/mL,[6],91.5%
same,viability at 12.5 µg/mL,[7],100%
same,viability at 25 µg/mL,[8],100%
same,viability at 50 µg/mL,[9],80%
same,Activity,HCT-8 [10],1.87%
same,Activity,HCT-8 [11],1.23%
same,Activity,HCT-8 [12],5.41%
same,Activity,HCT-8 [13],91.5%
same,Activity,HEp-2 [14],Dose-dependent effect
same,Activity,HEp-2 [15],74.41%
same,Activity,HEp-2 [16],70.17%
same,Activity,HEp-2 [17],19.09%
same,Activity,HEp-2 [18],21.87%
same,Activity,HEp-2 [19],10.28%
same,Activity,HEp-2 [20],15.93%
same,Activity,[21],inactive
same,Activity,[22],inactive
same,Activity,[23],inactive
same,Activity,[24],inactive
same,Activity,HEp-2 [25],Active
same,Activity,HEp-2 [26],Active
Cn1cc(C(=O)NC(=S)Nc2cccc(Br)c2)cn1,viability at 12.5 µg/mL,THP-1 [1],77%
same,viability at 25 µg/mL,THP-1 [2],55.8%
same,viability at 50 µg/mL,THP-1 [3],32%
same,viability at 12.5 µg/mL,[4],94%
same,viability at 25 µg/mL,[5],89.8%
same,viability at 50 µg/mL,[6],78.2%
same,viability at 12.5 µg/mL,[7],100%
same,viability at 25 µg/mL,[8],82%
same,viability at 50 µg/mL,[9],70%
same,Activity,HCT-8 [10],7.58%
same,Activity,HCT-8 [11],7.07%
same,Activity,HCT-8 [12],7.11%
same,Activity,HCT-8 [13],78.2%
same,Activity,HEp-2 [27],Active
same,Activity,HEp-2 [28],Active
same,Activity,HEp-2 [29],Active
same,Activity,HEp-2 [30],Active
same,Activity,HEp-2 [31],Active
same,Activity,HEp-2 [32],Active
same,Activity,HEp-2 [33],Active
same,Activity,HEp-2 [34],Active
same,Activity,HEp-2 [35],Active
same,Activity,HEp-2 [36],Active
same,Activity,HEp-2 [37],Active
same,Activity,HEp-2 [38],Active
same,Activity,HEp-2 [39],Active
same,Activity,HEp-2 [40],Active
same,Activity,HEp-2 [41],Active
same,Activity,HEp-2 [14],Dose-dependent effect
same,Activity,HEp-2 [15],66.12%
same,Activity,HEp-2 [16],15.4%
same,Activity,HEp-2 [17],20.85%
same,Activity,HEp-2 [18],34.7%
same,Activity,HEp-2 [19],18.43%
same,Activity,HEp-2 [20],52.33%
same,Activity,[21],Active
same,Activity,[23],Active
same,Activity,HEp-2 [42],Active
same,Activity,HEp-2 [43],Active
same,Activity,HEp-2 [25],Active
same,Activity,HEp-2 [26],Active

# Reference: ChEMBL document CHEMBL3603756, “Synthesis and apoptotic activity of new pyrazole derivatives in cancer cell lines” (2015)
